# Results collected from several papers.
# Protocols differ between the studies behind these lines.
# Cell line: HT-29
# Observed: cell growth or viability
SMILES,method,concentration,inhibition [%]
COc1ccc(C2=Nn3c(NN=C4C(=O)Nc5ccc(OC)cc54)nnc3SC2)cc1,SRB,10 µM,24
CN1C(=O)/C(=N\NC(=O)c2cc3ccccc3[nH]2)c2cc(Br)ccc21,,30 µM,95.2
COc1cc2ncnc(NN=C3C(=O)Nc4ccccc43)c2cc1OC,,30 µM,38.7
O=C1Nc2ccc(Br)cc2/C1=N/NC(=O)c1cc2ccccc2[nH]1,,30 µM,64.5
COc1ccc(C(=O)/C=C/c2cccnc2)cc1S(N)(=O)=O,SRB,10 µM,76
COc1ccc2c(c1)C(=NNc1nc(-c3ccc(OC)c(OC)c3)nc3ccccc13)C(=O)N2,,30 µM,6.2
CCN(CC)CCNC(=O)c1c(C)[nH]c(/C=C2\C(=O)Nc3ccc(F)cc32)c1C,,30 µM,59.5
COc1ccc(C(=O)/C=C/c2cc3c(cc2Br)OCO3)cc1S(N)(=O)=O,SRB,10 µM,100
O=C1Nc2ccc(F)cc2/C1=N/NC(=O)c1cc2ccccc2[nH]1,,30 µM,13.9
Cn1c(=O)c(NN=C2C(=O)Nc3ccc(Cl)cc32)nc2ccccc21,,30 µM,16.1
COc1ccc(C(=O)/C=C/c2cccc(Br)c2)cc1S(N)(=O)=O,SRB,10 µM,156
Cn1c(=O)c(NN=C2C(=O)Nc3ccc(Br)cc32)nc2ccccc21,,30 µM,49.4
COc1ccc(C(=O)/C=C/c2cccc(Cl)c2Cl)cc1S(N)(=O)=O,SRB,10 µM,106
COc1ccc2c(c1)C(=NNc1nnc(Cc3ccccc3)c3ccccc13)C(=O)N2,,30 µM,9.3
COc1ccc2c(c1)/C(=N/NC(=O)c1cc3ccccc3[nH]1)C(=O)N2,,30 µM,36.5
COc1ccc(C(=O)/C=C/c2cccc3ccccc23)cc1S(N)(=O)=O,SRB,10 µM,140
COc1ccc2c(c1)C(=NNc1nc3ccccc3n(C)c1=O)C(=O)N2,,30 µM,48.5
COc1ccc(C(=O)/C=C/c2ccc(Cl)c(Cl)c2)cc1S(N)(=O)=O,SRB,10 µM,150
CN1C(=O)/C(=N\NC(=O)c2cc3ccccc3[nH]2)c2cc(F)ccc21,,30 µM,91.3
